SUMO HTRF inh: blocks human SUMOylation mediated by UBC9 | P63279 | HTRF SUMOylation assay, SAE1/SAE2 + UBC9, in vitro | inhibition, % at 35 µM | 290,000 tested, 0.36% active | AID 2006; in the data active = inhibition above about 50%, passing the limit was not always enough
Target sequence (P63279 whole entry, looked up): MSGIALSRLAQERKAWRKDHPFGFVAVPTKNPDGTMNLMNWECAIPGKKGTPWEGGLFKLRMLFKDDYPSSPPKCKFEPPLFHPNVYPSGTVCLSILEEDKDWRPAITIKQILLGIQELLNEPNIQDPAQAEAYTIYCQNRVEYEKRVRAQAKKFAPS
FID counter: displaces DNA intercalator in HCV helicase counter-screen | DNA fluorescent intercalator displacement, fluorescence | inhibition, % at 7.9 µM | 290,000 tested, 0.17% active; in the data active = inhibition above about 37%;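 also: higher means more ethidium bromide displaced from hairpin DNA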
VIM-2 inh: blocks Pseudomonas aeruginosa VIM-2 metallo-beta-lactamase; inhibition, % at 5.6 µM; 290,000 tested, 0.89% active; AID 1527; purified VIM-2, nitrocefin hydrolysis, epi-absorbance fluorescence;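 active = inhibition above the mean of all tested compounds plus 3 SD, cutoff set per screening run, cut at about 7.5% in these data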;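 also: red hydrolysis product quenches plate fluorescence so inhibitors raise well fluorescence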
IMP-1 inh: inhibitors of Pseudomonas aeruginosa IMP-1 metallo-beta-lactamase; purified IMP-1, nitrocefin hydrolysis, epi-absorbance fluorescence; inhibition, % at 5.6 µM; 290,000 tested, 0.45% active; AID 1556;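 active = inhibition above the mean plus 3 SD of all compounds in the same screening run, cut at about 4.5% in these data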
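System: purified IMP-1; amount: IMP-1 0.2 nM before substrate addition; compound: single dose, 5.6 µM; times: 25 °C, 15 min preincubation, 25 min reaction; signal: Epi-absorbance via hydrolysed-nitrocefin quenching of white-plate fluorescence, 480/530 nm, EDTA stop; benchmarks: DMSO with and without IMP-1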
NS3 helicase inh: HCV NS3 helicase inhibition; NS3 helicase DNA unwinding, Cy5 molecular beacon fluorescence; 290,000 tested, 0.56% active; inhibition, % at 10.9 µM;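 active = inhibition above the mean of all tested compounds plus 3 SD, set per campaign, cut at about 35% in these data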
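Assay system: hepatitis C virus NS3 helicase domain fragment enzyme. Also added: annealed dual-labelled DNA beacon duplex, ATP-started. Timing: 1 h reaction at 25 °C, ATP-initiated. Technique: Cy5 fluorescence at 0 and 60 min, beacon hairpin quenching. Evaluation: % inhibition of unwinding. Replication: one well per compound.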
VIM-2 inh confirm: VIM-2 inhibition, confirmation assay; shares compounds with IMP-1 inh; purified VIM-2 enzyme, nitrocefin absorbance; inhibition, % at 5.6 µM; 200 tested, 73% active; AID 1860; in the data active = inhibition above about 8%
TEM-1 counter: blocks E. coli TEM-1 beta-lactamase, VIM-2 IMP-1 counter-screen | shares compounds with IMP-1 inh | nitrocefin absorbance inhibition | inhibition, % at 5.6 µM | 200 tested, 50% active | AID 2184; in the data active = inhibition above about 0.66%
Target sequence (P62593 whole entry, looked up): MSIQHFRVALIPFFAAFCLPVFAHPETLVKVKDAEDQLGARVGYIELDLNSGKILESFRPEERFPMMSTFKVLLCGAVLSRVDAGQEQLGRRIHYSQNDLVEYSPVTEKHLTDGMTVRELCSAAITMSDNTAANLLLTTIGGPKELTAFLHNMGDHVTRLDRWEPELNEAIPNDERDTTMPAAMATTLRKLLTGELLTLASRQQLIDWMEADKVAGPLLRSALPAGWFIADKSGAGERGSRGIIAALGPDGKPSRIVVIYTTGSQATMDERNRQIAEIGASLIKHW
IMP-1 inh conf: confirmation of P. aeruginosa IMP-1 metallo-beta-lactamase inhibitors | 200 tested, 60% active | inhibition, % at 5.6 µM | shares compounds with IMP-1 inh | purified IMP-1 enzyme, absorbance substrate hydrolysis; in the data active = inhibition above about 4.9%
Of the large screens only hits and unclear results are named; the others gave an inactive call (follow-up assays come after a bar, where shown). A selection: hits, their analogues and other compounds. The true share with any hit is near 2.1%.

Cc1nn2c(-c3ccccc3)nnc2c2ccccc12	none
O=C(Nc1ccccc1)/C(=C1\CCCN1)[N+](=O)[O-]	none
N#Cc1nc(COc2ccccc2F)oc1NCCCn1ccnc1	VIM-2 inh 10.1, IMP-1 inh 38.7 | VIM-2 inh confirm inactive | TEM-1 counter inactive | IMP-1 inh conf inactive
CCC1=C(OC(=O)N(CC)CC)N2C(=O)OC(=NCCc3c[nH]c4ccccc34)[C@]2(Cc2ccccc2)[C@H]2C1=CC[C@H]1C(=O)NC(=O)[C@H]12	none (no result: FID counter, VIM-2 inh, IMP-1 inh, NS3 helicase inh)
Cc1cccn2c(=O)c3cc(C(=O)NCCCn4ccnc4)n(C)c3nc12	VIM-2 inh 10.3, IMP-1 inh 23.3 | VIM-2 inh confirm 31.8 | TEM-1 counter inactive | IMP-1 inh conf inactive
CCN(CC)C(=O)c1cc2c(=O)n3ccccc3nc2s1	none
N#CC(C#N)=C1C=C2C=C(N3CCOCC3)CCC2CC1 (stereo not given)	VIM-2 inh 20, IMP-1 inh 17 | VIM-2 inh confirm 64 | TEM-1 counter 76 | IMP-1 inh conf 60
Cc1ccc(-c2nnc(SCC(=O)N(CC(C)C)c3c(N)n(Cc4ccccc4)c(=O)[nH]c3=O)n2N)cc1	none
O=C1c2ccccc2-c2onc3ccc(NCCCn4ccnc4)c1c23	FID counter 69.3, VIM-2 inh 55.0, IMP-1 inh 4.6 | VIM-2 inh confirm 88.8 | TEM-1 counter 69.2 | IMP-1 inh conf 55.9
CCN(CC)c1ccc2cc(-c3nc4ccccc4[nH]3)c(=O)oc2c1	VIM-2 inh 13, IMP-1 inh 18 | VIM-2 inh confirm 61 | TEM-1 counter 105 | IMP-1 inh conf 59
N#C/C(=C\c1ccc(OCCN2CCOCC2)cc1)C(=O)Nc1ccc(S(N)(=O)=O)cc1	none
COc1cccc(C2Nc3ccc4ccccc4c3C3=C2C(=O)CC(C)(C)C3)c1OCC(=O)O (stereo not given)	VIM-2 inh 9.5, IMP-1 inh 10.6 | VIM-2 inh confirm 8.1 | TEM-1 counter inactive | IMP-1 inh conf inactive
CN1CCN(C2=CC3=CC(=C(C#N)C#N)CCC3CC2)CC1 (stereo not given)	VIM-2 inh 58, IMP-1 inh 67 | VIM-2 inh confirm 62 | TEM-1 counter 66 | IMP-1 inh conf 63
CCN(CC)CCOC(=O)c1ccc(N/C=C(/C#N)c2nc(-c3cc4ccccc4oc3=O)cs2)cc1	SUMO HTRF inh 55.2, VIM-2 inh 41.7, IMP-1 inh 12.7 | VIM-2 inh confirm 52.4 | TEM-1 counter inactive | IMP-1 inh conf 11.3
COCCCn1c(=NC(=O)c2ccccc2)c(C#N)cc2c(=O)n3cccc(C)c3nc21	VIM-2 inh 9.3, IMP-1 inh 8.5 | VIM-2 inh confirm 17.6 | TEM-1 counter 31.6 | IMP-1 inh conf 11.2
NC(=S)c1cc2ccc(O)cc2oc1=O	IMP-1 inh 4.5 | VIM-2 inh confirm inactive | TEM-1 counter inactive | IMP-1 inh conf inactive
CNc1ccc2c3c(cccc13)C(=O)N(C)C2=O	VIM-2 inh 49.9, IMP-1 inh 44.2 | VIM-2 inh confirm 75.8 | TEM-1 counter 87.0 | IMP-1 inh conf 59.3
CC(O)CNc1cc(N)c([N+](=O)[O-])cc1[N+](=O)[O-] (stereo not given)	none
Cc1ccc2c(c1)c(/C=C/c1cc[n+](C)cc1)c(C)n2C	VIM-2 inh 25.7, IMP-1 inh 8.4 | VIM-2 inh confirm 30.8 | TEM-1 counter inactive | IMP-1 inh conf inactive
Cn1cc(/C=C/c2cc[n+](C)cc2)c2cc(Cl)ccc21	VIM-2 inh 13.1, IMP-1 inh 5.8 | VIM-2 inh confirm 22.1 | TEM-1 counter 2.8 | IMP-1 inh conf inactive
COc1ccccc1Nc1nc(-c2sc(NC(=O)C(C)(C)C)nc2C)cs1	none
CSc1nnc2c3cc(C)ccc3n(Cc3ccccc3)c2n1	none
CCN(CC)c1ccc2cc(-c3nnc(-c4ccccc4)o3)c(=O)oc2c1	VIM-2 inh 8.4, IMP-1 inh 8.3 | VIM-2 inh confirm 33 | TEM-1 counter 43 | IMP-1 inh conf 26
Cc1cccc(NS(=O)(=O)c2ccc(C(=O)NCC(c3ccco3)N(C)C)cc2)c1C (stereo not given)	none
CCCn1c2ccc(F)cc2c2nnc(SCCN3CCOCC3)nc21	none
Cn1cc(/C=C/c2cc[n+](C)cc2)c2cc(F)ccc21	VIM-2 inh 11.4, IMP-1 inh 5.7 | VIM-2 inh confirm 13.9 | TEM-1 counter 4.7 | IMP-1 inh conf 7.5
O=[N+]([O-])/C(=C\Nc1ccccc1Cl)S(=O)(=O)c1ccccc1	none
CCOC(=O)/C(=C\C=C1/Sc2ccccc2N1CC)C(C)=O	VIM-2 inh 8.5, IMP-1 inh 7.8 | VIM-2 inh confirm inactive | TEM-1 counter 0.7 | IMP-1 inh conf inactive
Cn1cc(C(F)(F)F)nc1-c1ccc(OCC(O)CNCCOc2ccc(O)c(C(N)=O)c2)cc1 (stereo not given)	none (no result: FID counter, VIM-2 inh, IMP-1 inh, NS3 helicase inh)
COc1ccc(CCC(=O)N2CCN(c3ccccc3)CC2)cc1OC	none
CCN1CCCC1CNC(=O)c1cc2cc(F)ccc2[nH]1 (stereo not given)	none
N#CC(C#N)=C1C=C2C=C(N3CCCCCC3)CCC2CC1 (stereo not given)	VIM-2 inh 38, IMP-1 inh 38 | VIM-2 inh confirm 64 | TEM-1 counter 92 | IMP-1 inh conf 58
Cn1cc(C=O)c2cc(F)ccc21	none
CCOC(=O)c1c2c3c(cccc3n(C)c1=O)C(=O)c1ccccc1-2	VIM-2 inh 14.7, IMP-1 inh 21.0 | VIM-2 inh confirm 19.6 | TEM-1 counter 1.4 | IMP-1 inh conf 7.9
COc1ccc(NC(=O)/C(C#N)=C\c2ccc(Br)o2)cc1	none
Cc1ccccc1OCC(=O)Nc1ccc2[nH]ncc2c1	none
CN(C)C(CNc1ccc(S(C)(=O)=O)cc1[N+](=O)[O-])Cc1ccccc1 (stereo not given)	none
O=S(=O)(c1ccc(C2CCCCC2)cc1)N1CCOCC1	none
O=C(COC(=O)c1cncc(Br)c1)NC1CCCCCC1	none
COc1cc(CN2CCC(CO)(Cc3cccc(C(F)(F)F)c3)CC2)ccc1F	none
CCN(C(=O)CCN1C(=O)S/C(=C\c2ccccc2)C1=O)C1CCS(=O)(=O)C1 (stereo not given)	none
CC(C)c1nc(SCC(=O)Nc2nccs2)c2ccccc2n1	none
CCN1CCN(C2=CC3=CC(=C(C#N)C#N)CCC3CC2)CC1 (stereo not given)	VIM-2 inh 55, IMP-1 inh 72 | VIM-2 inh confirm 62 | TEM-1 counter 67 | IMP-1 inh conf 58
O=C(Nc1ccc(Oc2ccc(C(=O)O)c(C(=O)O)c2)cc1)c1cccs1	VIM-2 inh 21.2, IMP-1 inh 5.4 | VIM-2 inh confirm 25.1 | TEM-1 counter inactive | IMP-1 inh conf inactive
CCN(CC)c1ccc2cc(C(=O)NCc3ccc(F)cc3)c(=N)oc2c1	IMP-1 inh 21.1 | VIM-2 inh confirm 16.9 | TEM-1 counter 25.9 | IMP-1 inh conf 13.3
COc1ccc(Cl)cc1C(=O)Nc1cccc(-c2ccc3nncn3n2)c1	SUMO HTRF inh 51.3, VIM-2 inh 26.1, IMP-1 inh 22.8 | VIM-2 inh confirm 33.7 | TEM-1 counter 3.0 | IMP-1 inh conf 10.7
